Source: ChEMBL document CHEMBL1137665, “Antistaphylococcal activity of CG400549, a new experimental FabI inhibitor, compared with that of other agents” (2007)
≈ marks a conversion by molar mass, not a printed value.

Columns and labels:
Type in all cases: functional
[1] = tested on: Staphylococcus aureus; experiment: Antimicrobial activity against methicillin-susceptible Staphylococcus aureus by agar dilution CLSI method
Procedure, shortened: (§1)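 CLSI agar dilution MIC against S. aureus clinical isolates. Calcium was added to the medium for daptomycin testing. Vancomycin plates were read after a full 24-h incubation.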

[2] = tested on: Staphylococcus aureus; experiment: Antimicrobial activity against methicillin-resistant Staphylococcus aureus by agar dilution CLSI method; procedure, shortened: as §1
[3] = tested on: Staphylococcus aureus; experiment: Antimicrobial activity against panton-valentine leukocidin-negative community-acquired methicillin-resistant Staphylococcus aureus 481 by agar dilution CLSI method; procedure, shortened: as §1
[4] = tested on: Staphylococcus aureus; experiment: Antimicrobial activity against community-acquired vancomycin-intermediate Staphylococcus aureus 504 by agar dilution CLSI method; procedure, shortened: as §1
[5] = tested on: Staphylococcus aureus; experiment: Antimicrobial activity against vancomycin-resistant Staphylococcus aureus 510 Hershey by agar dilution CLSI method
Procedure, shortened: (§2)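 Agar dilution MIC per CLSI methodology; calcium supplemented for daptomycin testing; vancomycin plates read after a full 24-h incubation.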

[6] = tested on: Staphylococcus aureus; experiment: Antimicrobial activity against methicillin-resistant Staphylococcus aureus 525 by agar dilution CLSI method; procedure, shortened: as §1
[7] = tested on: Staphylococcus aureus; experiment: Antimicrobial activity against panton-valentine leukocidin-negative community-acquired methicillin-resistant Staphylococcus aureus 481 after 14 passages with CG400549 measured after 10 antibiotic-free subculture by multi-step resistance selection technique
Procedure, shortened: (§3)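 Mutants from multistep daily serial passage in subinhibitory drug were then subcultured daily 10 times on antibiotic-free medium. MIC was redetermined after these subcultures to assess stability. Clone identity was checked by pulsed-field gel electrophoresis.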

[8] = tested on: Staphylococcus aureus; experiment: Antimicrobial activity against panton-valentine leukocidin-negative community-acquired methicillin-resistant Staphylococcus aureus 481 after 16 passages with quinupristin-dalfopristin measured after 10 antibiotic-free subculture by multi-step resistance selection technique; procedure, shortened: as §3
[9] = tested on: Staphylococcus aureus; experiment: Antimicrobial activity against panton-valentine leukocidin-positive community-acquired methicillin-resistant Staphylococcus aureus 490 after 17 passages with CG400549 measured after 10 antibiotic-free subculture by multi-step resistance selection technique
Procedure, shortened: (§4)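 Multistep-selected mutants (daily passage at subinhibitory drug levels) then subcultured 10 times daily on antibiotic-free medium; MIC redetermined afterwards and compared with the MIC recorded at the end of selection; clone identity to parent checked by pulsed-field gel electrophoresis.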

[10] = tested on: Staphylococcus aureus; experiment: Antimicrobial activity against panton-valentine leukocidin-positive community-acquired methicillin-resistant Staphylococcus aureus 490 after 22 passages with Linezolid measured after 10 antibiotic-free subculture by multi-step resistance selection technique; procedure, shortened: as §4
[11] = tested on: Staphylococcus aureus; experiment: Antimicrobial activity against panton-valentine leukocidin-positive community-acquired methicillin-resistant Staphylococcus aureus 490 after 23 passages with quinupristin-dalfopristin measured after 10 antibiotic-free subculture by multi-step resistance selection technique; procedure, shortened: as §4
[12] = tested on: Staphylococcus aureus; experiment: Antimicrobial activity against vancomycin-intermediate Staphylococcus aureus 504 after 14 passages with CG400549 measured after 10 times antibiotic-free subculture by multi-step resistance selection technique; procedure, shortened: as §4
[13] = tested on: Staphylococcus aureus; experiment: Antimicrobial activity against vancomycin-intermediate Staphylococcus aureus 504 after 22 passages with Linezolid measured after 10 times antibiotic-free subculture by multi-step resistance selection technique; procedure, shortened: as §4
[14] = tested on: Staphylococcus aureus; experiment: Antimicrobial activity against vancomycin-resistant Staphylococcus aureus 509 Michigan after 20 passages with daptomycin measured after 10 antibiotic-free subculture by multi-step resistance selection technique; procedure, shortened: as §4
[15] = tested on: Staphylococcus aureus; experiment: Antimicrobial activity against methicillin and vancomycin-resistant Staphylococcus aureus 510 after single-step resistance selection by agar dilution CLSI method
Procedure, shortened: (§5)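 Single-step selection on drug-containing agar across 10 strains (2 MSSA, 8 MRSA, including VRSA and VISA). Colonies arising on confluent background growth were retested by CLSI agar dilution MIC. Resistance was defined as an MIC more than 4× the parent MIC.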

[16] = tested on: Staphylococcus aureus; experiment: Antimicrobial activity against methicillin and vancomycin-resistant Staphylococcus aureus 509 after single-step resistance selection by agar dilution CLSI method; procedure, shortened: as §5
[17] = tested on: Staphylococcus aureus; experiment: Antimicrobial activity against vancomycin-resistant Staphylococcus aureus 510 Hershey after 18 passages with daptomycin measured after 10 antibiotic-free subculture by multi-step resistance selection technique; procedure, shortened: as §4
[18] = tested on: Staphylococcus aureus; experiment: Antimicrobial activity against vancomycin-resistant Staphylococcus aureus 510 Hershey after 14 passages with quinupristin-dalfopristin measured after 10 antibiotic-free subculture by multi-step resistance selection technique; procedure, shortened: as §4
[19] = tested on: Staphylococcus aureus; experiment: Antimicrobial activity against vancomycin-intermediate Staphylococcus aureus 555 Hershey by agar dilution CLSI method; procedure, shortened: as §2
[20] = tested on: Staphylococcus aureus; experiment: Antimicrobial activity against methicillin-resistant Staphylococcus aureus 525 after 20 passages with daptomycin measured after 10 antibiotic-free subculture by multi-step resistance selection technique; procedure, shortened: as §3
[21] = tested on: Staphylococcus aureus; experiment: Antimicrobial activity against methicillin-resistant Staphylococcus aureus 525 after 16 passages with quinupristin-dalfopristin measured after 10 antibiotic-free subculture by multi-step resistance selection technique; procedure, shortened: as §3
[22] = tested on: Staphylococcus aureus; experiment: Antimicrobial activity against methicillin-resistant Staphylococcus aureus 547 after 21 passages with daptomycin measured after 10 antibiotic-free subculture by multi-step resistance selection technique; procedure, shortened: as §3
[23] = tested on: Staphylococcus aureus; experiment: Antimicrobial activity against methicillin-resistant Staphylococcus aureus 547 after 48 passages with Linezolid measured after 10 antibiotic-free subculture by multi-step resistance selection technique; procedure, shortened: as §3
[24] = tested on: Staphylococcus aureus; experiment: Antimicrobial activity against vancomycin-intermediate Staphylococcus aureus 555 Hershey after 14 passages with CG400549 measured after 10 antibiotic-free subculture by multi-step resistance selection technique; procedure, shortened: as §4
[25] = tested on: Staphylococcus aureus; experiment: Antimicrobial activity against vancomycin-intermediate Staphylococcus aureus 555 Hershey after 20 passages with quinupristin-dalfopristin measured after 10 antibiotic-free subculture by multi-step resistance selection technique; procedure, shortened: as §4
[26] = tested on: Staphylococcus aureus; experiment: Antimicrobial activity against methicillin-susceptible Staphylococcus aureus 540 after 24 passages with daptomycin measured after 10 antibiotic-free subculture by multi-step resistance selection technique; procedure, shortened: as §3
[27] = tested on: Staphylococcus aureus; experiment: Antimicrobial activity against methicillin-susceptible Staphylococcus aureus 540 after 36 passages with Linezolid measured after 10 antibiotic-free subculture by multi-step resistance selection technique; procedure, shortened: as §3
[28] = tested on: Staphylococcus aureus; experiment: Antimicrobial activity against methicillin-susceptible Staphylococcus aureus 540 after 16 passages with quinupristin-dalfopristin measured after 10 antibiotic-free subculture by multi-step resistance selection technique; procedure, shortened: as §3
[29] = tested on: Staphylococcus aureus; experiment: Antimicrobial activity against methicillin-susceptible Staphylococcus aureus 543 after 14 passages with CG400549 measured after 10 antibiotic-free subculture by multi-step resistance selection technique; procedure, shortened: as §3
[30] = tested on: Staphylococcus aureus; experiment: Antimicrobial activity against methicillin-susceptible Staphylococcus aureus 543 after 17 passages with daptomycin measured after 10 antibiotic-free subculture by multi-step resistance selection technique; procedure, shortened: as §3
[31] = tested on: Staphylococcus aureus; experiment: Antimicrobial activity against methicillin-susceptible Staphylococcus aureus 543 after 15 passages with Linezolid measured after 10 antibiotic-free subculture by multi-step resistance selection technique; procedure, shortened: as §3
[32] = tested on: Staphylococcus aureus; experiment: Antimicrobial activity against methicillin-resistant vancomycin-intermediate Staphylococcus aureus 555 after single-step resistance selection by agar dilution CLSI method; procedure, shortened: as §5
[33] = tested on: Staphylococcus aureus; experiment: Antimicrobial activity against methicillin-resistant vancomycin-intermediate Staphylococcus aureus 504 after single-step resistance selection by agar dilution CLSI method; procedure, shortened: as §5
[34] = tested on: Staphylococcus aureus; experiment: Antimicrobial activity against methicillin-resistant Staphylococcus aureus 481 after single-step resistance selection by agar dilution CLSI method; procedure, shortened: as §5
[35] = tested on: Staphylococcus aureus; experiment: Antimicrobial activity against methicillin-resistant Staphylococcus aureus 547 after single-step resistance selection by agar dilution CLSI method; procedure, shortened: as §5
[36] = tested on: Staphylococcus aureus; experiment: Antimicrobial activity against methicillin-susceptible Staphylococcus aureus 543 after single-step resistance selection by agar dilution CLSI method; procedure, shortened: as §5

Compound | MIC50 [1] [µg/mL] | MIC90 [1] [µg/mL] | MIC50 [2] [µg/mL] | MIC90 [2] [µg/mL] | MIC [3] [µg/mL] | MIC [4] [µg/mL] | MIC [5] [µg/mL] | MIC [6] [µg/mL] | MIC [7] [µg/mL] | MIC [8] [µg/mL] | MIC [9] [µg/mL] | MIC [10] [µg/mL] | MIC [11] [µg/mL] | MIC [12] [µg/mL] | MIC [13] [µg/mL] | MIC [14] [µg/mL] | MIC [15] [µg/mL] | MIC [16] [µg/mL] | MIC [17] [µg/mL] | MIC [18] [µg/mL] | also measured
CCCCCCCCCC(=O)N[C@@H](Cc1c[nH]c2ccccc12)C(=O)N[C@H](CC(N)=O)C(=O)N[C@@H](CC(=O)O)C(=O)N[C@@H]1C(=O)NCC(=O)N[C@@H](CCCN)C(=O)N[C@@H](CC(=O)O)C(=O)N[C@H](C)C(=O)N[C@@H](CC(=O)O)C(=O)NCC(=O)N[C@H](CO)C(=O)N[C@@H]([C@H](C)CC(=O)O)C(=O)N[C@@H](CC(=O)c2ccccc2N)C(=O)O[C@@H]1C | 1 (≈ 0.617 µM) | 1 (≈ 0.617 µM) | 0.5 (≈ 0.309 µM) | 0.5 (≈ 0.309 µM) | 1 (≈ 0.617 µM) | 4 (≈ 2.47 µM) | 1 (≈ 0.617 µM) | 1 (≈ 0.617 µM) | 1 (≈ 0.617 µM) | 1 (≈ 0.617 µM) | 1 (≈ 0.617 µM) | 1 (≈ 0.617 µM) | 1 (≈ 0.617 µM) | 1 (≈ 0.617 µM) | 1 (≈ 0.617 µM) | 4 (≈ 2.47 µM) | 0.5 (≈ 0.309 µM) | 0.5 (≈ 0.309 µM) | 4 (≈ 2.47 µM) | 0.5 (≈ 0.309 µM) | MIC [19]: 16 µg/mL (≈ 9.87 µM); MIC [20]: 2 µg/mL (≈ 1.23 µM); MIC [21]: 1 µg/mL (≈ 0.617 µM); MIC [22]: 4 µg/mL (≈ 2.47 µM); MIC [23]: 2 µg/mL (≈ 1.23 µM); MIC [24]: 8 µg/mL (≈ 4.94 µM); MIC [25]: 2 µg/mL (≈ 1.23 µM); MIC [26]: 2 µg/mL (≈ 1.23 µM); MIC [27]: 2 µg/mL (≈ 1.23 µM); MIC [28]: 2 µg/mL (≈ 1.23 µM); MIC [29]: 1 µg/mL (≈ 0.617 µM); MIC [30]: 4 µg/mL (≈ 2.47 µM); MIC [31]: 2 µg/mL (≈ 1.23 µM); MIC [32]: 0.5 µg/mL (≈ 0.309 µM); MIC [33]: 0.5 µg/mL (≈ 0.309 µM); MIC [34]: 0.5 µg/mL (≈ 0.309 µM); MIC [35]: 0.5 µg/mL (≈ 0.309 µM); MIC [36]: 0.5 µg/mL (≈ 0.309 µM)
Cc1c(N)cccc1Cn1ccc(OCCc2cccs2)cc1=O [CG-400549] | 0.25 (≈ 0.734 µM) | 0.25 (≈ 0.734 µM) | 0.25 (≈ 0.734 µM) | 0.25 (≈ 0.734 µM) | 0.25 (≈ 0.734 µM) | 0.25 (≈ 0.734 µM) | 0.25 (≈ 0.734 µM) | 0.25 (≈ 0.734 µM) | 2 (≈ 5.87 µM) | 0.25 (≈ 0.734 µM) | 8 (≈ 23.5 µM) | 0.25 (≈ 0.734 µM) | 0.125 (≈ 0.367 µM) | 2 (≈ 5.87 µM) | 0.25 (≈ 0.734 µM) | 1 (≈ 2.94 µM) | 0.125 (≈ 0.367 µM) | 0.125 (≈ 0.367 µM) | 0.125 (≈ 0.367 µM) | 0.25 (≈ 0.734 µM) | MIC [19]: 0.25 µg/mL (≈ 0.734 µM); MIC [20]: 0.125 µg/mL (≈ 0.367 µM); MIC [21]: 0.125 µg/mL (≈ 0.367 µM); MIC [22]: 0.125 µg/mL (≈ 0.367 µM); MIC [23]: 0.125 µg/mL (≈ 0.367 µM); MIC [24]: 2 µg/mL (≈ 5.87 µM); MIC [25]: 0.25 µg/mL (≈ 0.734 µM); MIC [26]: 0.125 µg/mL (≈ 0.367 µM); MIC [27]: 0.125 µg/mL (≈ 0.367 µM); MIC [28]: 0.125 µg/mL (≈ 0.367 µM); MIC [29]: 8 µg/mL (≈ 23.5 µM); MIC [30]: 0.125 µg/mL (≈ 0.367 µM); MIC [31]: 0.125 µg/mL (≈ 0.367 µM); MIC [32]: 0.125 µg/mL (≈ 0.367 µM); MIC [33]: 0.125 µg/mL (≈ 0.367 µM); MIC [34]: 0.125 µg/mL (≈ 0.367 µM); MIC [35]: 0.125 µg/mL (≈ 0.367 µM); MIC [36]: 0.125 µg/mL (≈ 0.367 µM)
